Test [1] has as its target T1, D(2) dopamine receptor (Rattus norvegicus, UniProt P61169). Put plainly: Binding affinity against D2 receptor in rat corpus striatum using [3H]sulpiride as the radioligand. It counts as tissue-based. In a few lines:
(§1)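 Fresh rat striatum homogenised in 50 mM Tris-HCl pH 7.5, pellet resuspended in buffer with 100 mM NaCl to 3.75 mg wet weight/mL. Incubated with 3 nM [3H]sulpiride for 60 min at 25 °C, in triplicate; 10 μM haloperidol defined nonspecific binding. Filtration on polyethyleneimine-treated filters; IC50 from concentration-response curves converted to Ki by Cheng-Prusoff; mean of at least three determinations.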

Test [2] deals with T1, D(2) dopamine receptor. Put plainly: Compound was tested for binding affinity against D2 receptor in rat corpus striatum, using [3H]sulpiride as the radioligand. It counts as tissue-based. In a few lines:
as §1

Each structure is given as a SMILES string.

T1 sequence (P61169 whole entry): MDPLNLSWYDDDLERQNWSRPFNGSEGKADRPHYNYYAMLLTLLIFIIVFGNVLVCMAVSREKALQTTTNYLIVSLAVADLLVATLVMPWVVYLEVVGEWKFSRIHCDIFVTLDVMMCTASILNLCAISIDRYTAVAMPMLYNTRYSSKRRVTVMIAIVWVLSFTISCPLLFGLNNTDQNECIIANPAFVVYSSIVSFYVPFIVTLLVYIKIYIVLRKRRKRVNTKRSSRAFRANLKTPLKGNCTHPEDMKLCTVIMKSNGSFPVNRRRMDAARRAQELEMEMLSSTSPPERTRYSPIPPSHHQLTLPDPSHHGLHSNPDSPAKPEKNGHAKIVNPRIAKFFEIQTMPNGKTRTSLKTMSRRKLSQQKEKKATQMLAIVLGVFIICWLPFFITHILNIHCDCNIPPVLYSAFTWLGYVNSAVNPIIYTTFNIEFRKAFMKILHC

On to `O=C(CCCN1C2CCC1c1c([nH]c3ccccc13)C2)c1ccc(F)cc1` (stereo not drawn), for which the affinity on D(2) dopamine receptor [1] corresponds to a Ki of 0.27 µM.

With `CCN1C2CCC1c1c([nH]c3ccccc13)C2` (stereo not drawn), the Ki on D(2) dopamine receptor [1] is > 10 µM.

In turn, `c1coc(CCCCN2C3CCC2c2c([nH]c4ccccc24)C3)c1` (single isomer, unassigned; (-)) showed an inhibitory constant (Ki) on D(2) dopamine receptor [1] of 3.15 µM.

The compound `O=C1CC2(CCCC2)CC(=O)N1CCCCN1C2CCC1c1c([nH]c3ccccc13)C2` (stereo not drawn) registered a Ki at D(2) dopamine receptor [1] of 3 µM. This Ki and that of the compound before are within 1.5-fold of each other.

As to `c1csc(CCCCN2C3CCC2c2c([nH]c4ccccc24)C3)c1` (stereo not drawn), affinity at D(2) dopamine receptor [1] was put at a Ki of 0.62 µM.

Regarding `CC/C=C/N1C2CCC1c1c([nH]c3ccccc13)C2` (stereo not drawn), the Ki at D(2) dopamine receptor [1] was determined as 0.71 µM.

`c1ccc(-n2c3c(c4ccccc42)C2CCC(C3)N2)cc1` (stereo not drawn): affinity on D(2) dopamine receptor [1] was put at a Ki of 10 µM. Compared with the last compound, the Ki is about 14-fold higher.

Regarding `Fc1ccc2[nH]c3c(c2c1)C1CCC(C3)N1Cc1ccccc1` (stereo not drawn), the Ki on D(2) dopamine receptor [1] turned out to be 2.42 µM.

In the case of `c1ccc2c3c([nH]c2c1)CC1CCC3N1` (stereo not drawn), on D(2) dopamine receptor [2], the Ki was > 100 µM.

On D(2) dopamine receptor [1], `c1ccc(CCCCN2C3CCC2c2c(n(-c4ccccc4)c4ccccc24)C3)cc1` (stereo not drawn) gave an inhibitory constant (Ki) of 1.57 µM.

`c1ccc2c3c([nH]c2c1)CC1CCC3N1CCCCc1nccs1` (stereo not drawn) had a Ki on D(2) dopamine receptor [1] of 2.23 µM.

Consider `c1coc(CCCCN2C3CCC2c2c([nH]c4ccccc24)C3)c1` (stereo in doubt; 40), for which the Ki on D(2) dopamine receptor [1] came to 1.27 µM.

Compound `c1ccc(CCCCN2C3CCC2c2c([nH]c4ccccc24)C3)cc1` (stereo not drawn) registered an inhibitory constant (Ki) at D(2) dopamine receptor [1] of 0.733 µM.

Compound `CCCN1C2CCC1c1c([nH]c3ccccc13)C2` (stereo not drawn) yielded a Ki at D(2) dopamine receptor [1] of 11.2 µM. This Ki lies about 15-fold higher than the previous one.

With `c1ccc2c(c1)CN(CCN1C3CCC1c1c([nH]c4ccccc14)C3)C2` (stereo not drawn), the Ki on D(2) dopamine receptor [1] amounted to 2 µM.

Consider `c1coc(CCCCN2C3CCC2c2c([nH]c4ccccc24)C3)c1` (racemic), for which the Ki at D(2) dopamine receptor [1] worked out at 1.27 µM.

As to `CN(CCN1C2CCC1c1c([nH]c3ccccc13)C2)C(=O)Cc1ccc(Cl)c(Cl)c1` (stereo not drawn), at D(2) dopamine receptor [1], the affinity corresponds to a Ki of 3.79 µM.

On to `c1coc(CCCCN2C3CCC2c2c([nH]c4ccccc24)C3)c1` (single isomer, unassigned; (+)), for which the Ki at D(2) dopamine receptor [1] turned out to be 0.33 µM.

The Ki is a measure of affinity in units of concentration, obtained from inhibition or displacement. The low end stands for tighter binding, the high end for weaker binding.

The values are drawn from ChEMBL document CHEMBL1126584 (J Med Chem, 1993).
